# Only some compounds are listed: those with a hit (about 1.9% of all), similar ones and a draw of the others.
# HCV core dimer: HCV core protein dimerization inhibition | TR-FRET GST/Flag-core106 dimerization, 1536-well | inhibition, % at 5 µM | 0.33% of 300,000 active | AID 1899;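 active means inhibition above the mean of all tested compounds plus 3 SD, set per screening campaign, cut at about 45% in these data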
#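 System: GST/Flag-tagged HCV core106 proteins. Incubation: compound-protein-antibody incubation 4 h at 22.5 °C. Technique: HTRF with 340 nm excitation, 617/671 nm emission. Medium: KF-containing HEPES buffer, pH 7.45, DTT, CHAPS, BSA. Read-out: inhibition (%) from 671 over 617 nm ratio. Also added: Eu(K)-anti-GST 90 ng/mL plus XL665-anti-Flag 1 µg/mL.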
# Rce1 inhib: inhibitors of yeast Ras-converting enzyme; 0.27% of 290,000 active; yeast membranes, quenched prenylated peptide cleavage fluorescence; calls only; AID 2563;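 active means fall in fluorescence gain of 50% or more versus controls, with final raw signal at or below 3038400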;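 further: plate controls were neutral control wells for no effect and wells lacking membranes for full effect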
# NadD inh: inhibitors of Staphylococcus aureus NadD; purified NadD enzyme, colorimetric absorbance read-out; inhibition, % at 20 µM; 0.78% of 360,000 active; in the data active means inhibition above about 26%
# Tb MetRS inh: Trypanosoma brucei MetRS inhibition. purified T. brucei MetRS, ATP depletion, Kinase-Glo luminescence. inhibition, % at 11.9 µM. 0.4% of 360,000 active. AID 624268;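 active means inhibition above a per-plate cutoff of the control wells' mean inhibition plus 3 SD, cut at about 5.5% in these data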;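 further: 0% = DMSO wells median and 100% = median of wells with control inhibitor compound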
#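 technique = Kinase-Glo luminescence, ATP depletion format | system = purified MetRS (methionyl-tRNA synthetase) enzyme from Trypanosoma brucei | timing = 15 min preincubation, 2 h reaction, all 25 °C | evaluation = percent inhibition versus plate control medians | dosing = single dose, 11.9 µM final nominal, 0.9% final DMSO | also added = substrates ATP, L-methionine and bulk Escherichia coli tRNA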
# Pemphigus Ab inh: blocks pemphigus antibody binding to human desmoglein-3. DSG3-coupled beads, scFv-anti-DSG3-GFP binding, flow cytometry; active compounds read low. binding (percent of control), % at 10 µM. AID 588358. 0.48% of 310,000 active. P32926;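 active means binding more than 3 SD below its plate's average and above zero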;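 further: hits lower antibody fragment binding to DSG3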
# Target sequence (P32926 whole entry, looked up, the tested form may be a part): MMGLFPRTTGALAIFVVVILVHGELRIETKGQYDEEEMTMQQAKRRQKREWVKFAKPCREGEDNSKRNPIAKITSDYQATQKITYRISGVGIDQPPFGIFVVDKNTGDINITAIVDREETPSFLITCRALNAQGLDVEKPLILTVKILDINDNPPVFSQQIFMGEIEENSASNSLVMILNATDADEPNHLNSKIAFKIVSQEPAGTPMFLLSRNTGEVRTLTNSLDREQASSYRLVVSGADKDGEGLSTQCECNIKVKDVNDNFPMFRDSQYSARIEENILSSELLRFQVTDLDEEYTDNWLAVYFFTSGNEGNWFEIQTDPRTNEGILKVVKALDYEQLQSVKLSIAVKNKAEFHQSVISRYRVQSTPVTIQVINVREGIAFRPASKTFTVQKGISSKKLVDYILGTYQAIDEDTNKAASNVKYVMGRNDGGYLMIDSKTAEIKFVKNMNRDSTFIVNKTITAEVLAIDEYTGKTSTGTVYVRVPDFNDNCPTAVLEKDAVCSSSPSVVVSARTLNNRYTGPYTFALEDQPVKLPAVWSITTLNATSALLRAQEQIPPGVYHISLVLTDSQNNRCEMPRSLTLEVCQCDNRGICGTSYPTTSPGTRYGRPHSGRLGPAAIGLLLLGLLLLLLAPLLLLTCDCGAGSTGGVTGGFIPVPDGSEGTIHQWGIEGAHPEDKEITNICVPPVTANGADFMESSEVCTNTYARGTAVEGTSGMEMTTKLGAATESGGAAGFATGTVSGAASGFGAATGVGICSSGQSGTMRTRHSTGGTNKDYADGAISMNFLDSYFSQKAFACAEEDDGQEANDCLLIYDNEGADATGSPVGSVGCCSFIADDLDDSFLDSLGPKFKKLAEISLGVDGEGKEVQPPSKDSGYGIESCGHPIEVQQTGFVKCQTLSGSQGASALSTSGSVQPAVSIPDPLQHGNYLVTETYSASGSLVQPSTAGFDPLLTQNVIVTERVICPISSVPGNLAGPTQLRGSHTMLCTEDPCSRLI
# NadD conf: NadD (S. aureus) inhibition, single concentration confirmation | shares compounds with NadD inh | purified S. aureus NadD, colorimetric enzyme assay | inhibition, % at 20 µM | 13% of 2,000 active | AID 624309; in the data active means inhibition mostly above about 42%, no sharp cut-off; inactive means mostly below about 42%
# Starred values were filed as active, the others as inactive; i = inactive; nt = no result given.
SMILES,HCV core dimer,Rce1 inhib,NadD inh,Tb MetRS inh,Pemphigus Ab inh,NadD conf
CS(=O)(=O)c1ccc(Nc2nc(C(N)Cc3ccccc3)cs2)cc1 (configuration not stated),nt,nt,-1,0,nt,nt
O=S(=O)(Nc1cccc(-c2ccc(N3CCCCCC3)nn2)c1)c1ccc(C(F)(F)F)cc1,21,i,36*,0,98,23
C#CCOCCOCCOCCNc1nc(N2CCN(C(=O)CCCCCCCCCCNC(=O)[C@@H](CCC(=O)O)n3cc(CCCCCN)nn3)CC2)nc(N2CCN(C(=O)CCCCCCCCCCNC(=O)[C@H](CO)n3cc(CCCCCN)nn3)CC2)n1,-3,nt,0,0,106,nt
Oc1ccc(-c2nnc(SCc3ccccc3)o2)cc1,2,nt,-7,0,106,nt
Cc1c2cnn(CC(=O)Nc3c(F)c(F)cc(F)c3F)c(=O)c2c(C)n1Cc1ccccc1F,55*,i,32*,0,93,46
O=C1CS/C(=N\c2ccccn2)N1C1CCCCC1,-2,i,3,0,103,nt
Cc1ccc(NC(=O)c2cc(-c3ccco3)nc3ccccc23)cc1S(=O)(=O)N1CCOCC1,69*,i,63*,-1,90,60*
COc1ccc(-c2ccc3c(c2)S(=O)(=O)c2cccc(C(=O)N4CCN(c5ccccn5)CC4)c2C3=O)cc1OC,nt,nt,15,-1,102,nt
Cc1cccc(OCC(=O)Nc2ccc(N3CCN(C(=O)c4ccccc4)CC3)cc2)c1C,5,i,0,0,nt,nt
CC(C)(C)OC(=O)NCc1ccc(NC(=O)c2nc[nH]c2C(=O)N[C@@H](Cc2ccccc2)C(=O)OC(C)(C)C)cc1,11,i,30*,0,95,-2
O=C(CC1(O)C(=O)N(CCc2ccccc2)c2ccccc21)c1ccccn1 (configuration not stated),-4,i,3,0,104,nt
Cc1cc(-n2c(SCC(=O)Nc3ccc(Br)cc3)nc3n[nH]c(C)c3c2=N)ccc1Cl,13,i,32*,0,91,10
COc1ccc(C(=O)Nc2ccncc2)cc1[N+](=O)[O-],nt,i,-5,0,101,nt
CCC(C)n1c(=O)c(C(=O)Nc2ccccc2S(N)(=O)=O)c(O)c2ccccc21 (configuration not stated),18,i,33*,0,100,64*
CCOc1ccc(N=Nc2c(=O)[nH]n3c(=O)c4c([nH]c23)CCCC4)cc1,-4,i,32*,-1,99,24
COc1cc(CN2CCN(Cc3c[nH]c4ccccc34)CC2CCO)cc(OC)c1 (configuration not stated),nt,i,-9,0,100,nt
O=C(CCc1ccccc1Cl)N1CCN(S(=O)(=O)c2ccccc2)CC1,nt,nt,-4,0,100,nt
Cc1ccc(NC(=O)c2sc3nc4c(c(-c5ccco5)c3c2N)CCC4)cc1,10,i,31*,-2,96,-3
Cc1cc(C)c(C(=O)C[n+]2cccc(C(N)=O)c2)c(C)c1,-3,i,-6,0,95,nt
O=S(=O)(Nc1cccc(-c2ccc(N3CCCCCC3)nn2)c1)c1cccc(F)c1,24,i,31*,0,99,21
O=C(Nc1nc(-c2ccccn2)cs1)c1ccc(-c2ccccc2F)o1,nt,nt,40*,0,98,18
O=C(CSc1nnc(-c2cc3ccccc3cc2O)n1Cc1ccco1)N1CCc2ccccc2C1,14,i,41*,1,91,54*
Cc1ccccc1[C@H](NC1c2ccccc2C=Cc2ccccc21)P(=O)(c1ccccc1)c1ccccc1,nt,nt,31*,-1,nt,38
COCCN1C(=O)/C(=C2/C(=O)N(CC(=O)Nc3ccccc3Cl)c3ccccc32)SC1=S,6,i,22,-1,105,nt
CC1CCCCN1C(=O)CSc1nc2ncccc2[nH]1 (configuration not stated),-3,i,-2,1,98,nt
SMILES,HCV core dimer,Rce1 inhib,NadD inh,Tb MetRS inh,Pemphigus Ab inh,NadD conf
Cc1ccc(C2OCC3(CO)COC(c4ccc(C)cc4)N23)cc1 (configuration not stated),-2,i,-6,-1,103,nt
O=C(Nc1ccc(Cl)cn1)C1CCN(c2ncnc3c2nc2n3CCCCC2)CC1,-1,i,-6,-1,nt,nt
O=C(NC1CC1)C1CCN(S(=O)(=O)c2cc([N+](=O)[O-])ccc2Cl)CC1,nt,nt,52*,0,nt,29
Cc1sc2nc(COC(=O)c3cccc(S(=O)(=O)N(C)c4ccccc4)c3)[nH]c(=O)c2c1C,31,i,37*,0,117,4
CCCOc1ccc(-c2nn(-c3ccccc3)cc2/C=C2\SC(N)=NC2=O)cc1,-2,i,-3,0,90,nt
CCOc1ccc(C(=O)CCNC(Cc2cnc[nH]2)C(=O)O)cc1 (configuration not stated),1,i,10,0,102,nt
CSc1ccc(C2C(C#N)=C(N)Oc3c2ccc(=O)c2c(C)oc(C)c32)cc1 (configuration not stated),78*,i,58*,0,99,25
CCOC(=O)c1c2ccc(OCC(=O)N/N=C/c3ccc(C)cc3)cc2n2ccccc12,9,i,37*,-1,94,1
Cc1ccc(C)c(S(=O)(=O)c2c(N)n(/N=C/c3ccco3)c3nc4ccccc4nc23)c1,27,i,32*,-1,80,1
Oc1ccc(C[C@H]2CNC(=S)N2C[C@H]2CCCN2C[C@H](Cc2ccccc2)N2C[C@H](Cc3ccccc3)N(CC3CCCCC3)C2=S)cc1,nt,nt,39*,-1,nt,0
COc1ccc(NC(=O)c2ccc(CN3CCN(c4ccccc4)CC3)cc2)cc1,5,i,-3,-1,nt,nt
COc1ccc2nc(NC(=O)C3CCN(S(=O)(=O)c4cccc5nsnc45)CC3)sc2c1,3,nt,41*,-1,102,19
Nc1c(S(=O)(=O)c2ccccc2)c2nc3ccccc3nc2n1/N=C/c1cccc(O)c1,29,i,47*,-1,91,18
CC(C)Cn1c(-c2csc3ccccc23)n[nH]c1=S,-17,i,34*,-1,108,9
CSc1ccc(C(c2c(C(=O)O)[nH]c3ccccc23)c2c(C(=O)O)[nH]c3ccccc23)cc1,35,i,37*,-1,107,48*
CC(C)C(=O)Nc1cccc(C(=O)N2CCCCC2C)c1 (configuration not stated),-2,i,3,0,nt,nt
CCc1nnc(NS(=O)(=O)c2ccc(NC(=S)NC(=O)/C=C/c3ccc(F)cc3)cc2)s1,24,i,31*,0,93,51*
Cc1cc(O)c(-c2n[nH]c3c2C(c2cccc(O)c2)N(Cc2cccnc2)C3=O)cc1Cl (configuration not stated),10,i,46*,5,100,46

# Compound activity (PubChem BioAssay)
